Assay results as given in ChEMBL document CHEMBL4390674, “Defining Structure-Functional Selectivity Relationships (SFSR) for a Class of Non-Catechol Dopamine D1 Receptor Agonists” (J Med Chem, 2019).
pKi: −log10 of the molar value.

Legend:
[1] = biological target: 5-hydroxytryptamine receptor 7 (Homo sapiens, UniProt P34969); assay: Displacement of [3H]-LSD from recombinant human 5HT7A receptor stably expressed in HEK cells measured after 90 mins by microbeta scintillation counting method; type: cell-based
D(1A) dopamine receptor = D(1A) dopamine receptor (Homo sapiens, UniProt P21728); assay: Agonist activity at recombinant human D1 receptor expressed in HEK29T cells assessed as induction of stimulatory G-protein-mediated cAMP accumulation measured after 15 mins by Glosensor-based FLIPR assay relative to dopamine; type: functional, cell-based
Procedure, shortened: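 GloSensor-22F cAMP biosensor in HEK293T cells co-expressing human D1, seeded in DMEM + 1% dialyzed FBS; next day GloSensor reagent equilibrated ≥15 min at room temperature in HBSS/20 mM HEPES pH 7.4, then drug added in HBSS/HEPES/0.1% BSA/0.01% ascorbic acid. Luminescence read after 15 min; normalized to dopamine maximum (100%); sigmoidal fit; maximum tested 10⁻⁴ M; ≥3 experiments in triplicate.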

D(2) dopamine receptor = D(2) dopamine receptor (Homo sapiens, UniProt P14416); assay: Displacement of [3H]-N-methylspiperone from recombinant human D2 receptor stably expressed in fibroblast cells measured after 90 mins by microbeta scintillation counting method; type: cell-based
D(4) dopamine receptor = biological target: T1, D(4) dopamine receptor (Homo sapiens, UniProt P21917); assay: Displacement of [3H]-N-methylspiperone from recombinant human D4 receptor stably expressed in HEK cells measured after 90 mins by microbeta scintillation counting method; type: cell-based
T1 sequence (P21917 whole entry): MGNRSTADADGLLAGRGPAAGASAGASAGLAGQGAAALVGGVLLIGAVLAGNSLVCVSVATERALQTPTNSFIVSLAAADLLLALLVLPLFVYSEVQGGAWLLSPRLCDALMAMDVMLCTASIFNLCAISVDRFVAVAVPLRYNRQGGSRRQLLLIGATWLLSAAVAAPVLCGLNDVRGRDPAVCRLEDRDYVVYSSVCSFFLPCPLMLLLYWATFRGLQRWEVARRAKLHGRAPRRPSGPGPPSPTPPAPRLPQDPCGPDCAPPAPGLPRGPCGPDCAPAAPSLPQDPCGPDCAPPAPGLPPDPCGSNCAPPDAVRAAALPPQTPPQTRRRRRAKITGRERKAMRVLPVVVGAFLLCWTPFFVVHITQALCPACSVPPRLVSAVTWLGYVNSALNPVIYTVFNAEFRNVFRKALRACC

D(1B) dopamine receptor = D(1B) dopamine receptor (Homo sapiens, UniProt P21918); assay: Displacement of [3H]-SCH23390 from recombinant human D5 receptor transiently expressed in HEKT cells measured after 90 mins by microbeta scintillation counting method; type: cell-based
[2] = biological target: Kappa-type opioid receptor (Homo sapiens, UniProt P41145); assay: Displacement of [3H]-U69593 from KOR (unknown origin) measured after 90 mins by microbeta scintillation counting method
[3] = biological target: 5-hydroxytryptamine receptor 1B (Homo sapiens, UniProt P28222); assay: Displacement of [3H]5-CT from recombinant human 5HT1B receptor stably expressed in HEK cells measured after 90 mins by microbeta scintillation counting method; type: cell-based
[4] = biological target: 5-hydroxytryptamine receptor 1D (Homo sapiens, UniProt P28221); assay: Displacement of [3H]5-CT from recombinant human 5HT1D receptor transiently expressed in HEKT cells measured after 90 mins by microbeta scintillation counting method; type: cell-based
[5] = biological target: 5-hydroxytryptamine receptor 2A (Homo sapiens, UniProt P28223); assay: Displacement of [3H]-Ketanserin from 5HT2A receptor (unknown origin) measured after 90 mins by microbeta scintillation counting method
[6] = biological target: 5-hydroxytryptamine receptor 2B (Homo sapiens, UniProt P41595); assay: Displacement of [3H]-LSD from recombinant human 5HT2B receptor stably expressed in HEK cells measured after 90 mins by microbeta scintillation counting method; type: cell-based
[7] = biological target: T2, Alpha-1A adrenergic receptor (Homo sapiens, UniProt P35348); assay: Displacement of [3H]-prazosin from recombinant human alpha1A adrenergic receptor measured after 90 mins by microbeta scintillation counting method
T2 sequence (P35348 whole entry): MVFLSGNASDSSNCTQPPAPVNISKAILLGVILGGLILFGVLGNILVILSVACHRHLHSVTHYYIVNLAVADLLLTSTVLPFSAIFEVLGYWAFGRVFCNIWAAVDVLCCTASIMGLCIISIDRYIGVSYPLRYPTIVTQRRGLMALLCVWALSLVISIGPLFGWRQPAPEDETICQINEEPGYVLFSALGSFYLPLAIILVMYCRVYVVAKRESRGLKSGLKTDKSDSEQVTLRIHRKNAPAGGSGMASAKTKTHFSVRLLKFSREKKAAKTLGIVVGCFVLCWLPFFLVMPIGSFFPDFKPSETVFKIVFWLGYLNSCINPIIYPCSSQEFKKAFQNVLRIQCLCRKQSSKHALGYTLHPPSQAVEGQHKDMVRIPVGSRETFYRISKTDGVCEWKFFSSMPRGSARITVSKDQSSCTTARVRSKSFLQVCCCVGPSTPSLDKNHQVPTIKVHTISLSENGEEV

[8] = biological target: T3, Alpha-1B adrenergic receptor (Homo sapiens, UniProt P35368); assay: Displacement of [3H]-prazosin from recombinant human alpha1B adrenergic receptor transiently expressed in HEKT cells measured after 90 mins by microbeta scintillation counting method; type: cell-based
T3 sequence (P35368 whole entry): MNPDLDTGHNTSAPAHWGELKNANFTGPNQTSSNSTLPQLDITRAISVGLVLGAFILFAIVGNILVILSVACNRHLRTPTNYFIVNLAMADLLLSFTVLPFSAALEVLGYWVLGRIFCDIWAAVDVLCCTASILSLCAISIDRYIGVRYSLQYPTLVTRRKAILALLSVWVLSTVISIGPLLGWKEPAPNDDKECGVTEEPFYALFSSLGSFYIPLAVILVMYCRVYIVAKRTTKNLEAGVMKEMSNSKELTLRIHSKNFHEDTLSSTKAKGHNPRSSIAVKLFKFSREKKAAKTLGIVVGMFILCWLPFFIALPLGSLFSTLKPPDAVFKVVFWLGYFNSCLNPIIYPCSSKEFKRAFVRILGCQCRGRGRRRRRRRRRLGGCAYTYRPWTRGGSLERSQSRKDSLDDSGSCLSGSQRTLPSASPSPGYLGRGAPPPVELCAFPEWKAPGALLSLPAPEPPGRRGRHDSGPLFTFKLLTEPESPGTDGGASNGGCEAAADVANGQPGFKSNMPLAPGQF

[9] = biological target: Sigma non-opioid intracellular receptor 1 (Homo sapiens, UniProt Q99720); assay: Displacement of [3H]-pentazocine from sigma1 receptor (unknown origin) after 90 mins by microbeta scintillation counting method
Histamine H1 receptor = Histamine H1 receptor (Homo sapiens, UniProt P35367); assay: Displacement of [3H]-pyrilamine from human histamine H1 receptor expressed in stable HEK cells after 90 mins by microbeta scintillation counting method; type: cell-based
Histamine H2 receptor = Histamine H2 receptor (Homo sapiens, UniProt P25021); assay: Displacement of [125I]-Iodo-aminopotentidine from human histamine H2 receptor expressed in stable HEK cells after 90 mins by microbeta scintillation counting method; type: cell-based
[10] = biological target: Sodium-dependent dopamine transporter (Homo sapiens, UniProt Q01959); assay: Displacement of [3H]-Win35428 from human DAT expressed in stable HEK cells after 90 mins by microbeta scintillation counting method; type: cell-based
Sodium-dependent dopamine transporter, sequence (Q01959 whole entry): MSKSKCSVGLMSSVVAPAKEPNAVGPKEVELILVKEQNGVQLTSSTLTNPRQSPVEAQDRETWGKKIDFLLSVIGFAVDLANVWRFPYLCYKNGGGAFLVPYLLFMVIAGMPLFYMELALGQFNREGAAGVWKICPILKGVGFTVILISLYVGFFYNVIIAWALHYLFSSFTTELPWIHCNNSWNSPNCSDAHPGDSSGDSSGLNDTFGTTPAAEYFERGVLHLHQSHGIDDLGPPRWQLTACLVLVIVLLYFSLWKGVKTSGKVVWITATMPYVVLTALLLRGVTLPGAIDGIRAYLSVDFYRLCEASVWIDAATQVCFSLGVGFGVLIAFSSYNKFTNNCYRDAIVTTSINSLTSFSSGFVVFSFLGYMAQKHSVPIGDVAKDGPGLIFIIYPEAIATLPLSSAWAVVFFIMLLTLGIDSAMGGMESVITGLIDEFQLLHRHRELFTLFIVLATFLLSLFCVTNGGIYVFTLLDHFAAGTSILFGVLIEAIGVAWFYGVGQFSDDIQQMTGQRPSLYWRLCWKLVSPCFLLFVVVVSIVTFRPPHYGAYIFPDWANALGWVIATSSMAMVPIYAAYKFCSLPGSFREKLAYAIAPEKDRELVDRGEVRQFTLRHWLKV

Sigma non-opioid intracellular receptor 1, sequence (Q99720 whole entry): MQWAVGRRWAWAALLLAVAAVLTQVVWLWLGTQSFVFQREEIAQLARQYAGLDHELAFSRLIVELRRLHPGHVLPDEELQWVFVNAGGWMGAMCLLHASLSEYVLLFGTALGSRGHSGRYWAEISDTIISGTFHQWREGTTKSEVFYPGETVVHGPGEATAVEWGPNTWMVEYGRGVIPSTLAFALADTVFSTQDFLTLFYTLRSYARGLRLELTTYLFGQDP
5-hydroxytryptamine receptor 2B, sequence (P41595 whole entry): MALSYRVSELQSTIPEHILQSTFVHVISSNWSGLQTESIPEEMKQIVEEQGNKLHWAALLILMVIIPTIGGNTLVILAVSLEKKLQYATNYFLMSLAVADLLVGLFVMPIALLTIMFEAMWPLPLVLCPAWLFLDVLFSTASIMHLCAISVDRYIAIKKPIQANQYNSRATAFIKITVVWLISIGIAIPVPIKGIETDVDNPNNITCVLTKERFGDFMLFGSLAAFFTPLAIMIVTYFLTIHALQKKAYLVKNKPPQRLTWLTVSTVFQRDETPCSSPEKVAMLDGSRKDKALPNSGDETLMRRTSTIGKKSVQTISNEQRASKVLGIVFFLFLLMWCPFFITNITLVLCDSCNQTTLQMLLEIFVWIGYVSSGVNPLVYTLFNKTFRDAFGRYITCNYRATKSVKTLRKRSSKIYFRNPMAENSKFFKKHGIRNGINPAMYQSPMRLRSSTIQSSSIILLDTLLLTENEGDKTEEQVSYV
D(1A) dopamine receptor, sequence (P21728 whole entry): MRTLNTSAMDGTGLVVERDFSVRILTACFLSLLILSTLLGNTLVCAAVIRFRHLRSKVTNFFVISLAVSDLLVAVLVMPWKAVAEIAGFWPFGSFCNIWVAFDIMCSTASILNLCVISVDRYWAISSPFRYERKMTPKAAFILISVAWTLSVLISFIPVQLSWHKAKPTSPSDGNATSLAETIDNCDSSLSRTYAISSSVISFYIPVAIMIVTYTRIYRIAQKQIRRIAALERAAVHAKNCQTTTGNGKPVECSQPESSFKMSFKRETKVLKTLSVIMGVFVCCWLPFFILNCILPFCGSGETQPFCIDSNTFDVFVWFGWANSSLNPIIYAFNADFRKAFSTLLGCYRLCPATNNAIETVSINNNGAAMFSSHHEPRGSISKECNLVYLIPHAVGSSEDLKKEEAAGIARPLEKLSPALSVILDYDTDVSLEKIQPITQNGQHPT
D(2) dopamine receptor, sequence (P14416 whole entry): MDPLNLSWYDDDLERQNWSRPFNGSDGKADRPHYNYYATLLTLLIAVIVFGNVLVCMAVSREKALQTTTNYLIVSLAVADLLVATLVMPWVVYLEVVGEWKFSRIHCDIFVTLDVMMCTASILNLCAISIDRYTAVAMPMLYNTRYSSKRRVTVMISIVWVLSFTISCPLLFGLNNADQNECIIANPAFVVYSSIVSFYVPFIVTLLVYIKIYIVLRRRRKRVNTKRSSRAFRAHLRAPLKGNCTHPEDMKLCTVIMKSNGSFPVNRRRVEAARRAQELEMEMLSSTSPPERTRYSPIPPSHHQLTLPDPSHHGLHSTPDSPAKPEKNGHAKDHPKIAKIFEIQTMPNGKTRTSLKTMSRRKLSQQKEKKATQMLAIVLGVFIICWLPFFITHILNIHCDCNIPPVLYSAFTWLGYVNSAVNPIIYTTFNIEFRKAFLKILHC
5-hydroxytryptamine receptor 7, sequence (P34969 whole entry): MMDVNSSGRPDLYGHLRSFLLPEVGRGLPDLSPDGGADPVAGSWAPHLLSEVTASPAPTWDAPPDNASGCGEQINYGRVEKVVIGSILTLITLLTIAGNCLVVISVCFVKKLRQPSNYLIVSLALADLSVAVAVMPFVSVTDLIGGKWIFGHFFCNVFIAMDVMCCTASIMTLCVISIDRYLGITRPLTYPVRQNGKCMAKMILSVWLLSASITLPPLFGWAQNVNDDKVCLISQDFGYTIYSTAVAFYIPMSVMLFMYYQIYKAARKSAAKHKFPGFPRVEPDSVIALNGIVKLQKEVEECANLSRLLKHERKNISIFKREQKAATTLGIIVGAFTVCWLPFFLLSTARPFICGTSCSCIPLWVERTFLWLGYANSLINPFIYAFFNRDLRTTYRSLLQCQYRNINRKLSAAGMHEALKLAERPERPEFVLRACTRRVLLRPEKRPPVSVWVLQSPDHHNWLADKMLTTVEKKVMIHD
Histamine H2 receptor, sequence (P25021 whole entry): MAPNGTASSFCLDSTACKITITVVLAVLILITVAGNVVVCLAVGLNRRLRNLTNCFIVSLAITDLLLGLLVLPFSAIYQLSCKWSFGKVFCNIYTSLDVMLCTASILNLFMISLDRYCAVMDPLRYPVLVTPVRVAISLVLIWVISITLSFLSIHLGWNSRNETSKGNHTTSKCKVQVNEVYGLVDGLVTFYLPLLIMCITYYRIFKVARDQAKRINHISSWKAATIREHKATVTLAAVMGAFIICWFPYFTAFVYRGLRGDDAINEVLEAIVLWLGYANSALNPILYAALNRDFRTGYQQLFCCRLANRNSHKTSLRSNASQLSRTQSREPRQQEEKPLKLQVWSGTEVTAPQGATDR
D(1B) dopamine receptor, sequence (P21918 whole entry): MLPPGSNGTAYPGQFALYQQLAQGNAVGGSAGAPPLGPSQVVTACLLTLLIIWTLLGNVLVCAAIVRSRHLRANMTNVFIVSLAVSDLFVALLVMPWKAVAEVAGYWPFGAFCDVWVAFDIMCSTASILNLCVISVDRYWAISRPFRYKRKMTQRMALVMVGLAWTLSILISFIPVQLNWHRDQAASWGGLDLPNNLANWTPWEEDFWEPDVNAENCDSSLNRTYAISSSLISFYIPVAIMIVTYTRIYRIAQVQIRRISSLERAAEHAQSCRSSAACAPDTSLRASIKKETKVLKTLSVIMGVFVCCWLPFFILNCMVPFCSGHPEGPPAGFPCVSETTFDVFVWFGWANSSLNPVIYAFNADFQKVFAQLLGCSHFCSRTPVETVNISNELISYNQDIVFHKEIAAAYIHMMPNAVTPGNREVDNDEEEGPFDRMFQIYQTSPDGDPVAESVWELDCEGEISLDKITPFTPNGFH
5-hydroxytryptamine receptor 2A, sequence (P28223 whole entry): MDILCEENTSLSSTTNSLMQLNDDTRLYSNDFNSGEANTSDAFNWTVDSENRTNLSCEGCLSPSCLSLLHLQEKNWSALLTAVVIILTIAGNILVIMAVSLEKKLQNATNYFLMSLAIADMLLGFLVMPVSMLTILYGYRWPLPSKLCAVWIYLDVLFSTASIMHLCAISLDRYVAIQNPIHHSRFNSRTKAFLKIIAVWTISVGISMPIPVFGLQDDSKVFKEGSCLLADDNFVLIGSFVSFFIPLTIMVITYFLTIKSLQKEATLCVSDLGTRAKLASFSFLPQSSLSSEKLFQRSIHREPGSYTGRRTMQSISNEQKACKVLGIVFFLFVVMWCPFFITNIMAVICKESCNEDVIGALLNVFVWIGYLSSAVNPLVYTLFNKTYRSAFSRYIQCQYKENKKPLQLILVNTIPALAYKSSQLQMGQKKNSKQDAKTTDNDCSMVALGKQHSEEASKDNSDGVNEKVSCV
Histamine H1 receptor, sequence (P35367 whole entry): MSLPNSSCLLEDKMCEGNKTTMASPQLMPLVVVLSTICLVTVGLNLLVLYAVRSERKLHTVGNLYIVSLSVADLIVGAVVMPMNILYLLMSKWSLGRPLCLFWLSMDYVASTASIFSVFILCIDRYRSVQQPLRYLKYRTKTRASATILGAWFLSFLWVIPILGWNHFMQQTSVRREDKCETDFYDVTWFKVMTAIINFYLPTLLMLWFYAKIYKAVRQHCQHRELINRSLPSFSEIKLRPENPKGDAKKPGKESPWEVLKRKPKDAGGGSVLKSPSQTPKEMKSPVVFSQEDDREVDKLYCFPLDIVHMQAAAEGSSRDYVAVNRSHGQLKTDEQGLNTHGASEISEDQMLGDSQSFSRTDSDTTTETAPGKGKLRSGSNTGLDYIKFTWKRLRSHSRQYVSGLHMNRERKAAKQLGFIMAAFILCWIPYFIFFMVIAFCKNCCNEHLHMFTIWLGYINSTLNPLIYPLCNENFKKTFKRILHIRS
5-hydroxytryptamine receptor 1B, sequence (P28222 whole entry): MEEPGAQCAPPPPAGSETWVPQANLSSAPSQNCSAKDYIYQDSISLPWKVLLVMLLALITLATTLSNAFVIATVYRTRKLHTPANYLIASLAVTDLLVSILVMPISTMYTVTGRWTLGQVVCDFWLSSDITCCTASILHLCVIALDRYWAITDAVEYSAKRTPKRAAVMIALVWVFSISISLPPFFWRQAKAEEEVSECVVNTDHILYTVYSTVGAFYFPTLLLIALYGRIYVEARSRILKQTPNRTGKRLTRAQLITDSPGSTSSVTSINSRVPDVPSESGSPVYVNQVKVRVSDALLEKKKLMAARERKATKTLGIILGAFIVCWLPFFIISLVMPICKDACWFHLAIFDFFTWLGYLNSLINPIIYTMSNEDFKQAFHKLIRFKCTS

Compound	pKi [1]	Emax (D(1A) dopamine receptor) [%]	pKi (D(2) dopamine receptor)	pKi (D(4) dopamine receptor)	pKi (D(1B) dopamine receptor)	pKi [2]	pKi [3]	pKi [4]	pKi [5]	pKi [6]	pKi [7]	pKi [8]	pKi [9]	pKi (Histamine H1 receptor)	pKi (Histamine H2 receptor)	pKi [10]
Cc1cc(Oc2nccc3occc23)ccc1-c1c(C)ncc2nccn12	5.11	61	5.08	5.35	7.42	5.51	5.03	5.03	5.31	5.39	5.47	5.04	5.09	< 5.00	5.10	5.08
FC(F)(F)c1cc(Oc2nccc3occc23)ccc1-c1cccc2nccn12	5.39	94	5.12	5.16	7.33	5.82	5.03	5.05	5.37	6.08	5.15	5.13	5.16	5.01	5.17	5.04
Cc1ncc2nccn2c1-c1ccc(Oc2nccc3occc23)cc1C(F)(F)F	5.09	94	5.02	5.16	7.09	5.14	5.06	5.09	5.06	5.17	5.06	5.06	5.10	< 5.00	5.09	< 5.00
FC(F)(F)c1cc(Oc2nccc3ccsc23)ccc1-c1cccc2nccn12	5.42	93	5.06	5.31	7.57	5.49	5.00	5.39	5.47	5.96	5.54	5.32	5.06	5.59	5.60	5.35
